In brackets after ≈: the same amount, converted by molar mass. Bounds are passed on as bounds.

The values that follow come from ChEMBL document CHEMBL1777764, “Synthesis and evaluation of 1-(1H-indol-3-yl)ethanamine derivatives as new antibacterial agents” (Bioorg Med Chem, 2011).

Holding throughout (assay type): functional
In experiment [1] the test system is Staphylococcus epidermidis. Kind of experiment: Antibacterial activity against Staphylococcus epidermidis CIP 103627 after 18 hrs by broth microdilution method. Conditions: CIP 103627, 18 h. In a few lines: (§1)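 MIC by broth microdilution per ISO 20776-1:2006 and CLSI M07-A8. Inoculum 10^6 cfu/ml in Mueller-Hinton broth with compound serially diluted, final concentrations 2 to 128 ug/ml, duplicate rows, no-drug growth control. Incubation 18 h at 37 °C. MIC taken as lowest concentration giving complete inhibition of visible growth. Each compound tested at least twice.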

In experiment [2] the test system is Staphylococcus aureus. Nature of the experiment: Antibacterial activity against Staphylococcus aureus CIP 103428 after 18 hrs by broth microdilution method. The conditions noted are these: CIP 103428, 18 h. In a few lines: as §1
Experiment [3] concerns Staphylococcus epidermidis. Kind of experiment: Antibacterial activity against Staphylococcus epidermidis ATCC 12228 after 18 hrs by broth microdilution method. The conditions noted are these: ATCC 12228, 18 h. In a few lines: as §1
In general terms: In broth dilution the organism is exposed to a series of concentrations in liquid medium.

Experiment [4] deals with Staphylococcus aureus. Kind of experiment: Antibacterial activity against Staphylococcus aureus ATCC 6538 after 18 hrs by broth microdilution method. The conditions noted are these: ATCC 6538, 18 h. A digest of the protocol: as §1
For experiment [5], the system named is Staphylococcus aureus. Nature of the experiment: Antibacterial activity against Staphylococcus aureus ATCC 9144 after 18 hrs by broth microdilution method. Conditions: ATCC 9144, 18 h. In a few lines: as §1
For experiment [6], the system named is Staphylococcus epidermidis. Kind of experiment: Antibacterial activity against Staphylococcus epidermidis CIP 81.55 after 18 hrs by broth microdilution method. Conditions: CIP 81.55, 18 h. In a few lines: as §1
The subject of experiment [7] is Staphylococcus aureus. Nature of the experiment: Antibacterial activity against Staphylococcus aureus CIP 65.6 after 18 hrs by broth microdilution method. Conditions: CIP 65.6, 18 h. A digest of the protocol: as §1
Experiment [8] concerns Staphylococcus aureus. Kind of experiment: Antibacterial activity against Staphylococcus aureus ATCC 25923 after 18 hrs by broth microdilution method. Conditions: ATCC 25923, 18 h. In a few lines: as §1
Experiment [9] relates to Staphylococcus aureus. Nature of the experiment: Antibacterial activity against Staphylococcus aureus ATCC 29213 after 18 hrs by broth microdilution method. The conditions noted are these: ATCC 29213, 18 h. In a few lines:
as §1

Experiment [10] deals with Staphylococcus aureus. Nature of the experiment: Antibacterial activity against methicillin-resistant Staphylococcus aureus ATCC 33592 after 18 hrs by broth microdilution method. The conditions noted are these: ATCC 33592, 18 h. A digest of the protocol:
(§2)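 Broth microdilution following ISO 20776-1:2006 and CLSI M07-A8, in Mueller-Hinton broth. Inoculum was 10^6 cfu/ml, with compound serial dilutions spanning 2 to 128 ug/ml and a compound-free growth control well. Plates were incubated 18 h at 37 °C. MIC was the lowest concentration giving complete inhibition of visible growth. Each compound was tested at least twice.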

Experiment [11] has as its system Staphylococcus aureus. Kind of experiment: Antibacterial activity against methicillin-resistant Staphylococcus aureus CIP 65.25 after 18 hrs by broth microdilution method. The conditions noted are these: CIP 65.25, 18 h. In a few lines: as §2
For experiment [12], the system named is Streptococcus pneumoniae. Kind of experiment: Antibacterial activity against Streptococcus pneumoniae ATCC 49619 after 18 hrs by broth microdilution method. Conditions: ATCC 49619, 18 h. A digest of the protocol:
(§3)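 MIC by broth microdilution per ISO 20776-1:2006 and CLSI M07-A8. Inoculum 10^6 cfu/ml in Mueller-Hinton broth […]. Compound serially diluted, final 2 to 128 ug/ml, duplicate rows, no-drug growth control. Read after 18 h at 37 °C as lowest concentration fully inhibiting visible growth. At least two experiments.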

The subject of experiment [13] is Streptococcus pneumoniae. Kind of experiment: Antibacterial activity against Streptococcus pneumoniae ATCC 6303 after 18 hrs by broth microdilution method. Conditions: ATCC 6303, 18 h. In a few lines:
as §3

Experiment [14] deals with Staphylococcus aureus. Nature of the experiment: Antibacterial activity against vancomycin intermediate Staphylococcus aureus […] after 18 hrs by broth microdilution method. A digest of the protocol:
as §2

With `CC(NO)c1c[nH]c2ccccc12` (centres undefined), the minimal inhibitory concentration (MIC) in experiment [1] came out at 64 µg/mL (≈ 363 µM); in experiment [2], 128 µg/mL (≈ 726 µM); in experiment [3], 64 µg/mL (≈ 363 µM); in experiment [4], 128 µg/mL (≈ 726 µM); in [5], 128 µg/mL (≈ 726 µM); in experiment [6], 64 µg/mL (≈ 363 µM). The MIC in [7], in experiment [8] and in experiment [9] was 128 µg/mL (≈ 726 µM) throughout.

For the compound `CC(c1c[nH]c2ccc(I)cc12)N(O)Cc1ccccc1` (centres undefined), the minimum inhibitory concentration (MIC) in experiment [1], in experiment [2], in experiment [3], in [4], in experiment [5] and in experiment [6] was over 128 µg/mL in each case. Moreover, the minimum inhibitory concentration (MIC) in experiment [7], in experiment [10], in experiment [11], in [12], in experiment [13] and in experiment [8] was over 128 µg/mL throughout. For the same compound, the MIC in experiment [9] and in [14] was over 128 µg/mL each time.

With `CC(C)(C)OC(=O)NCC(NO)c1c[nH]c2ccccc12` (centres undefined), the MIC in experiment [1], in experiment [2], in experiment [3], in experiment [4], in experiment [5] and in experiment [6] was over 128 µg/mL each time. Moreover, the MIC in experiment [7], in [8] and in experiment [9] was over 128 µg/mL each time.

Consider `CC(C)(C)OC(=O)NCC(c1c[nH]c2ccc(F)cc12)N(O)Cc1ccccc1` (centres undefined), for which the MIC in experiment [1], in experiment [2], in experiment [3], in experiment [4], in experiment [5] and in experiment [6] was over 128 µg/mL each time. The minimal inhibitory concentration (MIC) in experiment [7], in experiment [10], in experiment [11], in [12], in experiment [13] and in experiment [8] was over 128 µg/mL each time. Besides, the minimal inhibitory concentration (MIC) in experiment [9] and in [14] was over 128 µg/mL throughout.

For the compound `CC(C)(C)OC(=O)NCC(NO)c1c[nH]c2ccc(Cl)cc12` (centres undefined), the minimum inhibitory concentration (MIC) in experiment [1], in experiment [2], in experiment [3], in [4], in experiment [5] and in experiment [6] was 64 µg/mL (≈ 196 µM) throughout. Further, the MIC in [7], in experiment [8] and in [9] was 64 µg/mL (≈ 196 µM) each time.

As for `CC(c1c[nH]c2ccccc12)N(O)Cc1ccccc1` (centres undefined), the minimal inhibitory concentration (MIC) came out at 64 µg/mL (≈ 240 µM) in experiment [1]; 128 µg/mL (≈ 481 µM) in [2]; 64 µg/mL (≈ 240 µM) in experiment [3]; 128 µg/mL (≈ 481 µM) in [4]; 128 µg/mL (≈ 481 µM) in [5]; 64 µg/mL (≈ 240 µM) in [6]. Moreover, the MIC in experiment [7], in [8] and in [9] was 128 µg/mL (≈ 481 µM) throughout.

Regarding `CC(C)CC(c1c[nH]c2ccc(Cl)cc12)N(O)Cc1ccccc1` (centres undefined), the minimal inhibitory concentration (MIC) in experiment [1], in [2], in experiment [3], in experiment [4], in experiment [5] and in experiment [6] was over 128 µg/mL in each case. Also, the minimal inhibitory concentration (MIC) in experiment [7], in experiment [10], in [11], in experiment [12], in [13] and in experiment [8] was over 128 µg/mL in each case. The MIC in experiment [9] and in experiment [14] was over 128 µg/mL in each case.

With `CC(C)(C)OC(=O)NCC(NO)c1c[nH]c2ccc(I)cc12` (centres undefined), the MIC is 64 µg/mL (≈ 153 µM) in experiment [1]; 32 µg/mL (≈ 76.7 µM) in experiment [2]; 64 µg/mL (≈ 153 µM) in experiment [3]; 32 µg/mL (≈ 76.7 µM) in [4]; 32 µg/mL (≈ 76.7 µM) in experiment [5]; 64 µg/mL (≈ 153 µM) in [6]. For the same compound, the MIC in [7], in experiment [8] and in experiment [9] was 32 µg/mL (≈ 76.7 µM) in each case.

For `CC(C)(C)OC(=O)NCC(NO)c1c[nH]c2cc(F)ccc12` (centres undefined), the minimum inhibitory concentration (MIC) in experiment [1], in experiment [2], in [3], in experiment [4], in experiment [5] and in [6] was over 128 µg/mL in each case. Moreover, the minimal inhibitory concentration (MIC) in experiment [7], in experiment [8] and in [9] was over 128 µg/mL throughout.

In the case of `CC(NO)c1c[nH]c2ccc(F)cc12` (centres undefined), the MIC in experiment [1], in [2], in [3], in experiment [4], in experiment [5] and in experiment [6] was 64 µg/mL (≈ 330 µM) each time. The minimal inhibitory concentration (MIC) in [7], in [8] and in experiment [9] was 64 µg/mL (≈ 330 µM) in each case.

With `CC(C)(C)OC(=O)NCC(NO)c1c[nH]c2ccc(F)cc12` (centres undefined), the MIC in experiment [1], in experiment [2], in experiment [3], in experiment [4], in experiment [5] and in experiment [6] was over 128 µg/mL in each case. Further, the minimum inhibitory concentration (MIC) in experiment [7], in experiment [8] and in [9] was over 128 µg/mL throughout.

Consider `CC(C)(C)OC(=O)NCC(NO)c1c[nH]c2ccc(Br)cc12` (centres undefined), for which the minimal inhibitory concentration (MIC) stood at 64 µg/mL (≈ 173 µM) in experiment [1]; 32 µg/mL (≈ 86.4 µM) in experiment [2]; 64 µg/mL (≈ 173 µM) in [3]; 32 µg/mL (≈ 86.4 µM) in [4]; 32 µg/mL (≈ 86.4 µM) in [5]; 64 µg/mL (≈ 173 µM) in experiment [6]. Also, the MIC in experiment [7], in [8] and in experiment [9] was 32 µg/mL (≈ 86.4 µM) each time.

With `CC(C)(C)OC(=O)NCC(NO)c1c[nH]c2cccc(Br)c12` (centres undefined), the MIC in experiment [1], in [2], in [3], in experiment [4], in [5] and in experiment [6] was 128 µg/mL (≈ 346 µM) in each case. Besides, the MIC in [7], in experiment [8] and in experiment [9] was 128 µg/mL (≈ 346 µM) in each case.

Consider `CC(C)(C)OC(=O)NCC(NO)c1c[nH]c2cc(Cl)ccc12` (centres undefined), for which the minimal inhibitory concentration (MIC) in [1] is over 128 µg/mL; in experiment [2], 128 µg/mL (≈ 393 µM); in experiment [3], over 128 µg/mL; in experiment [4], 128 µg/mL (≈ 393 µM); in [5] it was 128 µg/mL (≈ 393 µM); in experiment [6] it was over 128 µg/mL. The minimal inhibitory concentration (MIC) in experiment [7], in experiment [8] and in [9] was 128 µg/mL (≈ 393 µM) each time.

As for `CC(C)(C)OC(=O)NCC(NO)c1c[nH]c2cc(Br)ccc12` (centres undefined), the minimum inhibitory concentration (MIC) in [1], in experiment [2], in [3], in experiment [4], in experiment [5] and in experiment [6] was 64 µg/mL (≈ 173 µM) each time. The MIC in experiment [7], in [8] and in [9] was 64 µg/mL (≈ 173 µM) throughout.

As for `CC(NO)c1c[nH]c2ccc(Br)cc12` (centres undefined), the MIC in experiment [1], in [2], in [3], in [4], in experiment [5] and in [6] was 64 µg/mL (≈ 251 µM) each time. Further, the MIC in experiment [7], in experiment [8] and in experiment [9] was 64 µg/mL (≈ 251 µM) in each case.

As a reminder, the MIC is the least concentration at which growth counts as inhibited. A lower MIC goes with inhibition by little substance.
